Results reported in ChEMBL document CHEMBL3861966, “Di-nor- and 17-nor-pimaranes from Icacina trichantha” (J Nat Prod, 2016).

Experiments:
Type in all cases: functional, cell-based
[1] = Cytotoxicity against human MDA-MB-231 cells assessed as decrease in cell viability after 72 hrs by cell titer 96 one solution assay; conditions: MDA-MB-231, 72 h
Method in brief: (§1)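 Cells grown at 37 °C, 5% CO2 in RPMI 1640 with 10% FBS, penicillin 100 units/mL, streptomycin 100 μg/mL. Log-phase cells trypsinized, washed twice, seeded at 5000/well, left overnight. DMSO-dissolved samples added at 20, 4, 0.8, 0.16, 0.032 μM (final DMSO 0.5%). After 72 h at 37 °C, viable cells read by MTS-type absorbance kit. IC50 in μM relative to DMSO control.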

[2] = Cytotoxicity against human OVCAR3 cells assessed as decrease in cell viability after 72 hrs by cell titer 96 one solution assay; conditions: OVCAR-3, 72 h; method in brief: as §1
[3] = Cytotoxicity against human MDA-MB-435 cells assessed as decrease in cell viability after 72 hrs by cell titer 96 one solution assay; conditions: MDA-MB-435, 72 h; method in brief: as §1

Row | SMILES | IC50 [1] | IC50 [2] | IC50 [3]
1 | C[C@]12C(=O)O[C@@H]3[C@@H](O)[C@H]4c5occc5C(=O)C[C@H]4[C@]4(CO[C@@]1(O)[C@@H](O)C4)[C@@H]32 | 7.6 µM | 7.53 µM | 2.91 µM
2 | C[C@]12C(=O)O[C@@H]3C[C@H]4C5=C(CC[C@H]4[C@]4(CO[C@@]1(O)[C@@H](O)C4)[C@@H]32)C(=O)CO5 | 2.85 µM | 3.23 µM | 1.48 µM
3 | CC[C@]1(O)C[C@@H]2CN(CCc3c([nH]c4ccccc34)[C@@](C(=O)OC)(c3cc4c(cc3OC)N(C)[C@H]3[C@@](O)(C(=O)OC)[C@H](OC(C)=O)[C@]5(CC)C=CCN6CC[C@]43[C@@H]65)C2)C1 [VINBLASTINE] | – | – | 0.00049 µM
4 | COc1cc2c(c3occc13)[C@H](O)[C@H]1OC(=O)[C@]3(C)[C@H]1[C@]21CC[C@]3(O)OC1 | > 20 µM | > 20 µM | > 20 µM
5 | COc1cc2c(c(O)c1C=O)C[C@H]1OC(=O)[C@]3(C)[C@H]1[C@]21CC[C@]3(O)OC1 | > 20 µM | > 20 µM | > 20 µM
6 | COc1cc2c(c3occc13)[C@@H](O)[C@@]1(O)OC[C@@]23CCC(=O)[C@@H](C)[C@@H]31 | > 20 µM | > 20 µM | > 20 µM
7 | COc1cc2c(c3occc13)[C@H]1OC3O[C@@]4(O)CC[C@@]23[C@H]2[C@@H]1OC(=O)[C@]24C | > 20 µM | > 20 µM | > 20 µM
